The text below walks through data of ChEMBL document CHEMBL1177757, “C(2)-Symmetric azobenzene-amino acid conjugates and their inhibition of Subtilisin Kexin Isozyme-1” (Bioorg Med Chem Lett, 2010).

Data set [1] concerns the target T1, Membrane-bound transcription factor site-1 protease (Homo sapiens, UniProt Q14703).
T1 sequence (Q14703 whole entry): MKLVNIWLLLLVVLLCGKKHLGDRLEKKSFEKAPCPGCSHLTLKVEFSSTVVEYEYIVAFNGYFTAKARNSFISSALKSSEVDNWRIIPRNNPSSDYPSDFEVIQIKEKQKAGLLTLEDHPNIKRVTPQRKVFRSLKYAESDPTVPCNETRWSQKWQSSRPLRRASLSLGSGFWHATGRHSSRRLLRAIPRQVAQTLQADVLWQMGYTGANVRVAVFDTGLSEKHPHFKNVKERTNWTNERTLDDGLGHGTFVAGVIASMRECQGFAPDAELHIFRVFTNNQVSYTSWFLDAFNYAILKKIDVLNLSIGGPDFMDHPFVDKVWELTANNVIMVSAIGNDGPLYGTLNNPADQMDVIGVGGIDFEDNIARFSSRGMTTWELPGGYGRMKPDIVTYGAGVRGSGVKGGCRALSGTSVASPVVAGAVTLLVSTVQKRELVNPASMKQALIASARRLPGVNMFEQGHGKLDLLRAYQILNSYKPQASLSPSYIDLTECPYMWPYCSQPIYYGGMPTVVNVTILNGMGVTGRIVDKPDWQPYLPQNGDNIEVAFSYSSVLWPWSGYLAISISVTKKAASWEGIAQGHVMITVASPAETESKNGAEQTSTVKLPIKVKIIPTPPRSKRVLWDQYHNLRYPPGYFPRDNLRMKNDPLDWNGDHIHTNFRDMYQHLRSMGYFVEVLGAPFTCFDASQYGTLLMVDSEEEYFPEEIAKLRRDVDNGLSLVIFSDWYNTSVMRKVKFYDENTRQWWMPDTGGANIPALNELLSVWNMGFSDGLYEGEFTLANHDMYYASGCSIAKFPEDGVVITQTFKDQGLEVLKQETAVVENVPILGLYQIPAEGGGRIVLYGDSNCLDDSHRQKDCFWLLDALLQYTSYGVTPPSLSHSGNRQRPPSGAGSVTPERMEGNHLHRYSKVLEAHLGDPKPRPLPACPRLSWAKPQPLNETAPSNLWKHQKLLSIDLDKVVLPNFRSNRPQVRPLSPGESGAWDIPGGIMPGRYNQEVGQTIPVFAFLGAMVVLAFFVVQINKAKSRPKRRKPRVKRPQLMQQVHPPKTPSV
The data set can be described thus: Inhibition of human recombinant soluble Kexin isozyme 1. The gist of the method:
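Recombinant soluble human SKI-1 (activity normalized to 10 pmol Abz-peptide released per µL per h, 37 °C). Only the E-form was tested, at varying concentrations, with quenched fluorogenic Abz-Q-GPC251–263-Tyx substrate in Tris/Mes/2 mM CaCl2 buffer at 37 °C. RFU (ex 320/em 420 nm) were read from 0–6 h and converted to cleavage rates. Ki came from Dixon plots at 0.1, 0.05 and 0.025 mM substrate.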

The nature of data set [2]: Chemical stability assessed as half life of degradation. Type of data set: physicochemical. The gist of the method:
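Z-isomer formed by long-wavelength UV irradiation, then its thermal reisomerization to the E-form followed. First-order rate constant (h⁻¹) and Z-isomer half-life (h) derived.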

For orientation: Ki means the equilibrium dissociation constant of an inhibitor or competing ligand from its target. A word on the half-life: it is the time in which the quantity being followed falls by half. For `CC(C)[C@H](NC(=O)COc1ccccc1/N=N/c1ccccc1OCC(=O)N[C@H](C(=O)OCc1ccccc1)C(C)C)C(=O)OCc1ccccc1`, the Ki in data set [1] stood at 125 µM. In addition, in data set [2], the half-life is 31.5 h.
For `O=C(O)CNC(=O)COc1ccccc1/N=N/c1ccccc1OCC(=O)NCC(=O)O`, in data set [1], the Ki worked out at 265 µM.
On to `O=C(COc1ccccc1/N=N/c1ccccc1OCC(=O)NCC(=O)OCc1ccccc1)NCC(=O)OCc1ccccc1`, for which, in data set [2], the half-life was 77 h.
In the case of `O=C(COc1ccccc1/N=N/c1ccccc1OCC(=O)N[C@@H](Cc1ccccc1)C(=O)OCc1ccccc1)N[C@@H](Cc1ccccc1)C(=O)OCc1ccccc1`, the Ki in data set [1] was 11.8 µM. For the same compound, the half-life in data set [2] was 69.3 h.
Turning to `CC(C)[C@H](NC(=O)COc1ccccc1/N=N/c1ccccc1OCC(=O)N[C@H](C(=O)O)C(C)C)C(=O)O`, the Ki in data set [1] is 75 µM.
The same measure, in the same setting: the result for `O=C(COc1ccccc1/N=N/c1ccccc1OCC(=O)N[C@@H](Cc1ccccc1)C(=O)N[C@@H](Cc1ccccc1)C(=O)O)N[C@@H](Cc1ccccc1)C(=O)N[C@@H](Cc1ccccc1)C(=O)O` reads 140 µM.
On to `O=C(COc1ccccc1/N=N/c1ccccc1OCC(=O)N[C@@H](Cc1ccccc1)C(=O)N[C@@H](Cc1ccccc1)C(=O)OCc1ccccc1)N[C@@H](Cc1ccccc1)C(=O)N[C@@H](Cc1ccccc1)C(=O)OCc1ccccc1`, for which the half-life in data set [2] was 28.9 h.
`O=C(COc1ccccc1/N=N/c1ccccc1OCC(=O)N[C@@H](Cc1ccccc1)C(=O)O)N[C@@H](Cc1ccccc1)C(=O)O`: the Ki in data set [1] was 225 µM.
